What was measured:
[1] = biological target: hMOR (Homo sapiens, UniProt P35372); type: cell-based; details: hMOR-CHO cells with Gqi5; data not shown
[2] = biological target: CCR5 (Homo sapiens, UniProt P51681); test: Ca2+ flux assay in Gqi5 transfected CCR5-MOLT-4 cells; type: cell-based; details: for Potency decrease in RANTES induced Ca2+ flux inhibition compared to maraviroc: relative to maraviroc
[3] = tested on: HIV-1SF162; type: cell-based; details: human astrocytes
In short: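 Human astrocytes infected with R5 HIV-1SF162; infection assessed by a luciferase-based read-out of relative Tat protein expression at 18 h post-infection. Dose–response was run per compound first. Fixed levels: test compound 100 nM, CCR5 antagonist reference 100 nM, opioid antagonist reference 1.5 μM. Values are […] ± SEM of three independent experiments; statistics vs uninfected control cells.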

[4] = tested on: astroglial cells; test: Viability of astroglial cells, dual fluorescence labeling with AOPI; type: cell-based, human; details: 100 nM, data not shown
[5] = biological target: CCR5 (Macaca mulatta, UniProt P61813); test: CCR5 competitive radioligand binding assay; parameters: species or system rhesus macaque; details: relative to maraviroc
[6] = 100 nM, R5 HIV-1SF162, 18 h post-infection

Sequence of CCR5 (Homo sapiens, UniProt P51681) (P51681 whole entry): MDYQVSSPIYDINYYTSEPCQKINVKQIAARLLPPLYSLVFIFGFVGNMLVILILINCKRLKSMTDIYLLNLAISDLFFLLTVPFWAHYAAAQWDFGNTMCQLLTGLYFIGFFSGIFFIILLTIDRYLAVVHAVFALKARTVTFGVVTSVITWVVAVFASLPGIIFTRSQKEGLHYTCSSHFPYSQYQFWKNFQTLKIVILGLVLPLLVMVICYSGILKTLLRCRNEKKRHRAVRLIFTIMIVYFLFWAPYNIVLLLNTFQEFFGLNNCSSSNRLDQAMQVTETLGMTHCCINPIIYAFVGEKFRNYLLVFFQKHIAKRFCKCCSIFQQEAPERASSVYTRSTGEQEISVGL
Sequence of hMOR (P35372 whole entry): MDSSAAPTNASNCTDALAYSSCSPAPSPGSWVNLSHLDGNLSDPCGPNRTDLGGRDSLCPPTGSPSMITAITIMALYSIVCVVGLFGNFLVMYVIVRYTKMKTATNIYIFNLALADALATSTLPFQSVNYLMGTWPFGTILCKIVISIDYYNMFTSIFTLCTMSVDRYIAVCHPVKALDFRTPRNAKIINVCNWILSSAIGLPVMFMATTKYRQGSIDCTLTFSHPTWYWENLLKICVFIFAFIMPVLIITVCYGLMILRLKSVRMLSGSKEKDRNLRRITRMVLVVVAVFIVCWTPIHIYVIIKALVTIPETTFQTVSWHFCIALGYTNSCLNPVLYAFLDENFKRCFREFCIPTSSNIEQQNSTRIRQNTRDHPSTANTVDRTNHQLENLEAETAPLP

Row | Compound | MOR agonism in Ca2+ mobilization assay [1] | Potency decrease in RANTES induced Ca2+ flux inhibition compared to maraviroc [2] | Effect on viral entry / Tat expression [3, 6] | also measured
1 | Cc1nnc(C(C)C)n1C1CC2CCC(C1)N2CC[C@H](NC(=O)C1CCC(F)(F)CC1)c1ccc(NC(=O)COCC(=O)NCCCCCCCNC(=O)COCC(=O)N[C@@H]2CC[C@@]3(O)[C@H]4Cc5ccc(O)c6c5[C@@]3(CCN4CC3CC3)[C@H]2O6)cc1 (some centres unmarked) [compound 1] | No agonism was observed | approximately 60 fold | significantly effective in inhibiting viral entry | CCR5 agonism in Ca2+ assay ([2]; CCR5-MOLT-4 cells with Gqi5, data not shown): no CCR5 agonism was detected; Decrease in Tat expression compared to maraviroc alone ([3]; 100 nM, vs maraviroc 100 nM): at least a two-fold decrease in Tat expression; Effect on viability of astroglial cells [4]: did not affect the viability of astroglial cells
2 | CNC(=O)COCC(=O)NCCCCCCCNC(=O)COCC(=O)Nc1ccc([C@H](CCN2C3CCC2CC(n2c(C)nnc2C(C)C)C3)NC(=O)C2CCC(F)(F)CC2)cc1 (some centres unmarked) [compound 3] | – | ~300 fold | – | –
3 | Cc1nnc(C(C)C)n1C1CC2CCC(C1)N2CC[C@H](NC(=O)C1CCC(F)(F)CC1)c1ccc(N)cc1 (some centres unmarked) [compound 4] | – | – | – | Decrease in CCR5 binding affinity compared to maraviroc [5]: approximately 65 fold
4 | maraviroc [reference compound] | – | – | considerably inhibited viral entry | –
5 | O=C1CC[C@@]2(O)[C@H]3Cc4ccc(O)c5c4[C@@]2(CCN3CC2CC2)[C@H]1O5 [naltrexone, reference compound] | – | – | – | Effect on Tat production ([3]; 1.5 μM, R5 HIV-1SF162, 18 h post-infection): did not show significant effect on Tat production
6 | CNC(=O)COCC(=O)NCCCCCCCNC(=O)COCC(=O)N[C@@H]1CC[C@@]2(O)[C@H]3Cc4ccc(O)c5c4[C@@]2(CCN3CC2CC2)[C@H]1O5 [compound 2] | No agonism was observed | – | – | –

From article PMC3652433 (MedChemComm, 2013)
